High-throughput results (PubChem BioAssay)
Sampled rows, rich in hits. Any-hit rate of the full collection: about 9.2%.
Lung fibro prol: antiproliferative effect on LL 47 fibroblasts – human, LL 47 cells, CellTiter-Glo luminescence, primary screen. LL 47 human lung fibroblast viability, ATP luminescence; active compounds read low. viability, % at 10 µM. hit rate 1.1% among 85,000;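 active = viability at or below 50% in the single dose screen; inactive = viability above 50%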;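 also: compound exposure lasted 72 h before the ATP readout; 100% = median luminescence of untreated cell-only wells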
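Signal: luminescent ATP detection, CellTiter-Glo; assay system: LL 47 human lung fibroblasts; input: 1,150 cells/well; incubation: overnight cell rest, 72 h compound treatment at 37 °C; measure: % viability versus median cells-only luminescence; medium: IMEM growth medium with 15% fetal bovine serum; dosing: compound addition at 0.1% DMSO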
H69AR growth 86K: proliferation blockers of H69AR lung cancer cells, primary screen, cell-based, human, 86K library; H69AR lung tumor viability, ATP luminescence, 72 h; active compounds read low; viability, % at 10 µM; hit rate 6% among 85,000; AID 598, 2007;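 active = viability at or below 40%; inactive = viability above 40%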;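 also: multidrug resistant small cell line overexpressing MRP-1 efflux transporter; 100% = mean luminescence of untreated control wells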
ERb SRC1 inh: inhibitors of ERβ-SRC1 coactivator interaction, primary screen, biochemical, TR-FRET, ERβ LBD, SRC-1 peptide; TR-FRET ER-beta LBD / SRC1-Cy5 peptide binding; receptor agonist-loaded with 1 µM estradiol; inhibition, % at 25.6 µM; Estrogen receptor beta (Homo sapiens), Q92731; hit rate 1.3% among 86,000;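 active = compounds whose percent inhibition of the receptor-coactivator binding signal exceeds about 50% in the single-dose screen, limit read from the data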;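 also: 0% = receptor plus peptide wells without compound and 100% = peptide-only wells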
HUVEC prolif 384: inhibitors of HUVEC proliferation, primary screen, cell-based, 384-well; AID 648, 2007; hit rate 1.1% among 86,000; CellTiter-Glo luminescence, 72 h; active compounds read low; viability, % at 10 µM (by protocol);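 active = viability at or below 30%; inactive = viability above 30%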;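 also: 100% = median luminescence of DMSO-only cell control wells on each plate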
ERa coact pot: enhancers of ERα–SRC-1 coactivator binding, primary screen, biochemical, TR-FRET, ERα LBD, low estradiol. TR-FRET ERalpha-LBD/SRC-Cy5 coactivator binding, 2 h; 100 = basal binding, no effect. hit rate 1.3% among 86,000. coactivator binding (% of control), % at 25.6 µM; in the data active = activity above about 200%;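 also: binding measured in presence of low estradiol as agonist stimulus; 0% = peptide alone without receptor and 100% = receptor with peptide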
Target sequence (P03372 whole entry, looked up, the tested form may be a part): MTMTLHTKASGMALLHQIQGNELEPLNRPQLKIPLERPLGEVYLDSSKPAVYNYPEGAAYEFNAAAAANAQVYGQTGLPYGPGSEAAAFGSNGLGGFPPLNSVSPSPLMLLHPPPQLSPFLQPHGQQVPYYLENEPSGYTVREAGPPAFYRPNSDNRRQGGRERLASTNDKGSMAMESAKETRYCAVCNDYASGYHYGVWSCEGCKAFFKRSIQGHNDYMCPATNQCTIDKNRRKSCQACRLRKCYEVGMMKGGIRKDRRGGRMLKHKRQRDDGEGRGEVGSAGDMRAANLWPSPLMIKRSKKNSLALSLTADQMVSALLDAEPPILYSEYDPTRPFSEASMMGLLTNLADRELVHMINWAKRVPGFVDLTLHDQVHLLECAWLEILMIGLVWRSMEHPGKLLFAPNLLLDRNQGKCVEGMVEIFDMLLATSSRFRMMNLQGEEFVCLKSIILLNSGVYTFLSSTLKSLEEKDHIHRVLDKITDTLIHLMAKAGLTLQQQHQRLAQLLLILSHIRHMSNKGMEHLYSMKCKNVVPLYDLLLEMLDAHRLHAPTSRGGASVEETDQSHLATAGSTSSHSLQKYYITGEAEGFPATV
ERa coact inh: ERα–SRC-1 coactivator interaction inhibitors, primary screen, biochemical, TR-FRET, ERα LBD, estradiol-bound. inhibition, % at 25.6 µM. TR-FRET ER-alpha LBD / SRC-1 peptide. hit rate 1.7% among 86,000; in the data active = inhibition above about 50%;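 also: 0% = receptor plus peptide control and 100% = peptide only without receptor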
An asterisk follows results filed as active; . = no result given; [ ] = dose if it differs, or a comment.

SMILES	Lung fibro prol	H69AR growth 86K	ERb SRC1 inh	HUVEC prolif 384	ERa coact pot	ERa coact inh
Cc1cc(=O)[nH]c(N2CCc3ccccc3C2)n1	107	109	-4	93	103	-6
CC12CCCCC1(O)[N+](=O)C1=C(CCCC1)N2[O-] (configuration not stated)	105	77	66*	99	68	39
CCC(CC)n1[nH]c(=O)c2c(C)cc(C)nc21	96	95	2	102	116	-2
N#Cc1c(N)n(CCc2ccc(F)cc2)c2nc3ccccc3nc12	99	71	3	97	104	-1
CCCOc1c(Br)cc(/C=N/O)cc1OC	98	30*	0	63	108	-9
C=CCn1c(CCNC(=O)c2cccs2)nnc1SCC(=O)Nc1cccc(F)c1	98	92	-12	93	118	-8
CCCCn1c(CN2CCN(c3cccc(Cl)c3)CC2)nc2c1c(=O)[nH]c(=O)n2C	49*	19*	-32	51	89	-17
NC(=O)c1ccc(C2SCC(=O)N2Cc2ccccc2)cc1 (configuration not stated)	94	105	1	91	101	4
CCOC(=O)c1nnc(-c2ccc(C)cc2)nc1Sc1ccccc1Cl	84	25*	-2	69	100	-7
COc1ccc(-c2nc(SC)n(S(=O)(=O)c3ccccc3)n2)cc1	113	99	-7	95	125	10
CCN1CCC(C(=O)NC2CCCC2)(N(Cc2cccs2)C(=O)Cn2nnc3ccccc32)CC1	92	91	-1	91	137	-3
Cc1ccc(-c2nnn(CC(=O)N(Cc3ccccc3)C(C(=O)NC3CCCC3)c3ccncc3)n2)o1 (configuration not stated)	94	87	1	94	114	-8
COc1cccc(CNC(=O)C2CCCN(S(=O)(=O)c3cccc4nonc34)C2)c1 (configuration not stated)	101	89	-2	105	82	-11
COc1ccc(-c2nc3ccccc3s2)cc1O	94	45	2	82	100	-46
CC(=NCCCn1ccnc1)c1c(O)n(Cc2ccccc2)c(=O)[nH]c1=O	98	88	0	91	84	1
O=C(O)c1ccccc1-c1ccccc1C(=O)NCc1ccco1	92	101	1	90	86	-2
CC(C)(C)NC(=O)c1cccc(NC(=O)c2ccc(NC(=O)c3ccco3)cc2)c1	94	33*	6	82	95	11
CC(=O)Nc1ccc(S(=O)(=O)NC2(C(F)(F)F)NC(=O)N(C3CCCCC3)C2=O)cc1 (configuration not stated)	100	93	-6	101	115	6
CCn1ncc(C2=NOC(C(=O)Nc3ccc(C)cc3)C2)c1C (configuration not stated)	99	108	-6	109	103	-4
Cc1c(Cl)cccc1Nc1nc(N)nc(CSCCO)n1	102	4.3*	2	89	106	-1
CCN(CC)c1nc2ccccc2n2cnnc12	97	73	0	101	114	1
CSc1nc(C2CC2)cc(-c2cccs2)c1C#N	32*	8.6*	-6	30*	130	0
Nc1nnc(SCC(=O)NC23CC4CC(CC(C4)C2)C3)s1	96	95	-21	90	119	-2
C/C(CC(O)c1ccc2ccccc2n1)=N/O (configuration not stated)	101	98	-14	86	108	0
O=C(c1noc2c1CCCC2)N1CCN(C(c2ccccc2)c2ccccc2)CC1	.	96	-10	102	240*	-11
SMILES	Lung fibro prol	H69AR growth 86K	ERb SRC1 inh	HUVEC prolif 384	ERa coact pot	ERa coact inh
CCC(c1nnnn1CCc1ccccc1)N(Cc1ccco1)Cc1cc2cc(C)cc(C)c2[nH]c1=O (configuration not stated)	83	26*	10	82	108	5
COc1ccc(-c2c(C#N)c(C)nc3c2C(=O)c2ccccc2-3)cc1	96	67	2	79	373*	2
CC(C)CCNC(=O)CN(C(=O)CCC(=O)Nc1ccccn1)c1ccc2c(c1)OCCO2	95	89	-1	90	105	-3
Cc1nn(CC(=O)Nc2ccc3c(c2)nc(CN2CCCC2)n3C)c(=O)c2ccccc12	102	100	40	100	79	70*[fluorescence artefact?]
COC(=O)CSc1nc2c(c(-c3ccc(C)o3)c1C#N)CCCC2	96	66	2	88	95	1
O=S(=O)(Nc1ccc(N2CCOCC2)cc1)c1cccs1	114	97	76*[fluorescence artefact?]	102	6	97*[fluorescence artefact?]
Cc1cccc(OCC(=O)Nc2cccc(-c3nnc(-c4ccccc4)o3)c2)c1C	56	9.8*	44	50	124	72*[fluorescence artefact?]
Nc1ccc(C(=O)c2ccc3c(c2)OCCO3)cc1N	96	36*	4	98	116	-8
O=C(NCCCN1CCCCCC1)c1ccc(CS(=O)(=O)Cc2ccccc2F)o1	106	79	40	100	636*[fluorescence artefact?]	30
COc1ccccc1NS(=O)(=O)c1ccc(C(=O)OCC(=O)NCc2ccco2)cc1	101	91	45	93	63	73*[fluorescence artefact?]
Cc1ccc2[nH]c(-c3ccccc3)cc(=O)c2c1	61	33*	-2	47	89	7
O=S1(=O)C=C(Sc2nnc(-c3ccccc3)o2)c2ccccc21	.	0.3*	-2	11*	77	6
CC(Cc1ccc(O)c(O)c1)C(C)Cc1ccc(O)c(O)c1 (configuration not stated)	93	33*	83*[fluorescence artefact?]	70	40	66*
COC(=O)CSc1nc(-c2cccs2)ccc1C#N	96	37*	-9	100	112	-19
CCn1cc(C(=O)NCc2ccc3c(c2)OCO3)c(=O)c2ccc(C)nc21	109	93	16	91	142	20
CCCCCC/C(=N/O)c1ccccn1	61	25*	14	28*	75	10
COC(=O)COc1ccc(S(=O)(=O)N2CCc3ccccc3C2)cc1C	93	100	0	68	109	5
N#CC(C(=O)Nc1cccc(Cl)c1)=C1Nc2ccccc2N1	68	46	-7	84	105	-13
Nc1c(C(=O)NCCN2CCOCC2)c2nc3ccccc3nc2n1-c1ccc2c(c1)OCO2	75	36*	39	85	73	63*[fluorescence artefact?]
Cc1cccc2cc(CN(CC3CCCO3)C(=O)c3ccco3)c(=O)[nH]c12 (configuration not stated)	99	85	-8	85	105	-6
